# Experimental data as given in article PMC7355085 (ACS chemical neuroscience, 2016).
# Where two headings read alike, the source gives them in different places.
# Assays:
# other 18 kinases = assay: Kinase selectivity panel; assay type: biochemical; details: 224 μM; p > 0.05
# SH-SY5Y cells [1] = assay: Aβ42-induced tau phosphorylation in SH-SY5Y cells; assay type: cell-based, human
# Outline: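 SH-SY5Y cells were seeded at 3 × 10^5 cells/mL in DMEM/F12 with 1% FBS. […] Lysates in pyrophosphate buffer pH 7.4, 10 μg/lane, 10% SDS-PAGE, PVDF; primary antibodies 2 h at room temperature; β-actin loading control.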
# SH-SY5Y cells [2] = assay: Morphological changes of SH-SY5Y cells; assay type: cell-based, human
# Outline: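 SH-SY5Y cultures (37 °C, humidified, 5% CO2) were examined by microscopy after 72 h. Conditions were 0.2% DMSO vehicle control, 10 μM Aβ42 alone, or test compound pretreatment followed by 10 μM Aβ42. Read-out was differentiation state and neurite extension or retraction.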
# PKC = PKC (Homo sapiens, UniProt P17252); assay: Kinase selectivity panel; assay type: biochemical; details: read-out: Inhibition against PKC
# AKT1 = AKT1 (Homo sapiens, UniProt P31749); assay: Kinase selectivity panel; assay type: biochemical; details: read-out: Inhibition against AKT1
# Chain of AKT1 (P31749 whole entry): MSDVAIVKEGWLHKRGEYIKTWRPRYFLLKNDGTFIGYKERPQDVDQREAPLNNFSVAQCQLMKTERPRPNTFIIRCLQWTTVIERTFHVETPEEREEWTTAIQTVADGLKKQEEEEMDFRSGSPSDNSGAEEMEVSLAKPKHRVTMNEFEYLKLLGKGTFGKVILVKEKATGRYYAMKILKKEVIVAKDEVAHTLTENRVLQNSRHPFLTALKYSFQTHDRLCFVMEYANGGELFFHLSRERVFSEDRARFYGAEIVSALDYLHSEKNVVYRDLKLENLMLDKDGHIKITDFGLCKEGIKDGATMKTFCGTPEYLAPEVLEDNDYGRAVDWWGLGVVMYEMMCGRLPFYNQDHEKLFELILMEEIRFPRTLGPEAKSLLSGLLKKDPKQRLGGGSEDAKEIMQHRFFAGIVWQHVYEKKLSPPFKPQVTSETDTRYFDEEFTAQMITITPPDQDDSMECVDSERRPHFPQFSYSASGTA
# SH-SY5Y cells [3] = assay: Neuroprotection against Aβ42-induced cytotoxicity, cell viability assay; assay type: cell-based, human; details: 1 112 μM; combinations with LiCl 10 mM or TDZD-8 10 μM; 10 μM Aβ42, 72 h
# CK2 = CK2 (Homo sapiens, UniProt P68400); assay: Kinase selectivity panel; assay type: biochemical; details: read-out: Inhibition against CK2
# Chain of CK2 (P68400 whole entry): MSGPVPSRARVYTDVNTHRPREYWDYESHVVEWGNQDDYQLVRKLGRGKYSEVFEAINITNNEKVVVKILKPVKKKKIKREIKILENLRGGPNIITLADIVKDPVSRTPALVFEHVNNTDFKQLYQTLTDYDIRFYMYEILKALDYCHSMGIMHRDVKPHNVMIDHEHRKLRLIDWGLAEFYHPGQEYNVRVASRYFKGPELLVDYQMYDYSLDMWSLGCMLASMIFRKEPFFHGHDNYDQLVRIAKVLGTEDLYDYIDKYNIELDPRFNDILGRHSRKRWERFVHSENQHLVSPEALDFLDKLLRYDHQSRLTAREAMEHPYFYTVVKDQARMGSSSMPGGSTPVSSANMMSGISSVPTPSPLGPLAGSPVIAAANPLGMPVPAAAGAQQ
# SH-SY5Y cells [4] = assay: Cell viability / cytotoxicity assessment in SH-SY5Y cells; assay type: cell-based, human
# GSK3β [5] = biological target: T1, GSK3β (Homo sapiens, UniProt P49841); assay type: biochemical
# T1 sequence (P49841 whole entry): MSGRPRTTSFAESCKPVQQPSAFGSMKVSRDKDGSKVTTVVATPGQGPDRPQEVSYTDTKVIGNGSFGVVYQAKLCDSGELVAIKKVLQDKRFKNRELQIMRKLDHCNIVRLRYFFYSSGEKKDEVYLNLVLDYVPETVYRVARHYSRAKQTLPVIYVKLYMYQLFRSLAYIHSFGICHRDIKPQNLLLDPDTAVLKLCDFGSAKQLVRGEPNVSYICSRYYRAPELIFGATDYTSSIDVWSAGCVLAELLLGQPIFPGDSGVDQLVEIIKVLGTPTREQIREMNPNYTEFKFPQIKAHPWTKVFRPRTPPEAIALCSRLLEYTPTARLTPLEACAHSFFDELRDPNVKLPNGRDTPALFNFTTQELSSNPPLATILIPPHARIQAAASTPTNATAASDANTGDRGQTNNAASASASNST
# CDK5/p25 = CDK5/p25 (Homo sapiens, UniProt Q00535); assay: ADP-Glo kinase luminescent assay, CDK5/p25 inhibition; assay type: biochemical
# Chain of CDK5/p25 (Q00535 whole entry): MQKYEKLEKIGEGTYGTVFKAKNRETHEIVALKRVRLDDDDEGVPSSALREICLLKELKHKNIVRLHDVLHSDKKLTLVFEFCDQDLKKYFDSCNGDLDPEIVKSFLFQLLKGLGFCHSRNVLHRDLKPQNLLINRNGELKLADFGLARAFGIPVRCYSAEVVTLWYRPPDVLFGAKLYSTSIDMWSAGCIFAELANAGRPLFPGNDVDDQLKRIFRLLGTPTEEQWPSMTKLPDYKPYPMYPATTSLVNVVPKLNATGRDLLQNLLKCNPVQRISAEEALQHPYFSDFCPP
# Chain of CDK5/p25 (Q15078 99-307 partner limits assumed): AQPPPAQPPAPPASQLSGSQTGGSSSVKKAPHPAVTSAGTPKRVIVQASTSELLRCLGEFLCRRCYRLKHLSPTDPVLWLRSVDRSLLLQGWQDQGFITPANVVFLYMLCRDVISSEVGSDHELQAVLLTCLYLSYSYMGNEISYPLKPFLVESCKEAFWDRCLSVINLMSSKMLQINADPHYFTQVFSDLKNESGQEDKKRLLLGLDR
# GSK3β [6] = biological target: T1, GSK3β; assay: GSK3β enzyme kinetics; assay type: biochemical; details: noncompetitive inhibition with respect to ATP, GS2 constant at 17 μM, varying ATP
# Outline: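 Substrate GS2 held at 17 μM while ATP and test compound concentrations were varied. Vehicle was 5% DMSO. Quadruplicates from each of two independent experiments; means ± SEM.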
# GSK3β [7] = biological target: T1, GSK3β; assay: Promiscuous aggregation assay: GSK3β inhibition with Triton X-100; assay type: biochemical
compound,measurement,setting,value
"O=c1cc(-c2ccc(O)c(O)c2)oc2cc(O)c([C@@H]3O[C@H](CO)[C@@H](O)[C@H](O)[C@H]3O)c(O)c12 [Compound 1, isoorientin]",Inhibition of other 18 kinases of the panel,other 18 kinases,did not significantly inhibit
same,Levels of GSK3β pS9 and total GSK3β,"SH-SY5Y cells [1]; co-incubation of 1 with 10 μM Aβ42, 72 h, compared to untreated cells, p > 0.05",No significant change
same,Cell morphology,"SH-SY5Y cells [2]; pretreatment of 28 μM 1 followed by 10 μM Aβ42, 72 h",Partial differentiated cells with extended neurites
same,Cell morphology,"SH-SY5Y cells [2]; pretreatment of 448 μM 1 followed by 10 μM Aβ42, 72 h",Protected differentiated cells with extended axons and dendrites
same,inhibition at 224 µM,PKC,~30%
same,inhibition at 224 µM,AKT1,~30%
same,"Neuroprotection against cell viability loss, single concentration",SH-SY5Y cells [3],neuroprotection against cell viability loss
same,inhibition at 224 µM,CK2,~30%
same,Dose up to which no cytotoxicity to SH-SY5Y cells was noted,SH-SY5Y cells [4]; 72 h,> 896 µM
same,Effect on cell proliferation,"SH-SY5Y cells [4]; 72 h, without Aβ42",slightly stimulated cell proliferation
same,Decrease of GSK3β kinase activity,"GSK3β [5]; 224 μM, compared to control (100% kinase activity), p < 0.0001",52.4%
same,IC50,CDK5/p25,> 15000 µM
same,Ki,GSK3β [6],210 ± 22 µM
same,IC50,GSK3β [7],192 µM
β-Amyloid fragment peptide 1–42 [Aβ42],Increase of tau phosphorylation at pS199/pS202 relative to untreated cells,"SH-SY5Y cells [1]; 10 μM Aβ42, 72 h",approximately 3.5 fold
same,Increase of tau phosphorylation at pS396 relative to untreated cells,"SH-SY5Y cells [1]; 10 μM Aβ42, 72 h",~2.3 fold
same,Cell morphology,"SH-SY5Y cells [2]; 10 μM Aβ42 treatment, 72 h",Impaired and nondifferentiated cells with retracted neurites
same,Inhibition of cell growth,SH-SY5Y cells [4]; 10 μM Aβ42,about 50%
3’-methoxymaysin [Compound 2],IC50,"GSK3β [5]; read-out: IC50, GSK3β inhibition, 25 μM ATP, 1 h, room temperature",288 µM
same,IC50,"CDK5/p25; read-out: IC50, CDK5/p25",> 15000 µM
O=c1cc(-c2ccc(O)c(O)c2)oc2cc(O)cc(O)c12 [luteolin],IC50,"GSK3β [7]; IC50, GSK3β, with 0.01% Triton, with 0.01% Triton X-100",32 µM
same,IC50,"GSK3β [7]; IC50, GSK3β, without Triton, before addition of Triton X-100",2 µM
